Test results: ChEMBL document CHEMBL3865834, “Dihydrobenzofuran Neolignanamides: Laccase-Mediated Biomimetic Synthesis and Antiproliferative Activity” (J Nat Prod, 2016)

How the values were obtained:
[1] = Lipophilicity of the compound assessed as capacity factor by HPLC analysis; assay type: physicochemical
Method in brief: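 Reversed-phase C18 HPLC (4.6 × 250 mm, 5 μm), 1 mL/min, acidified acetonitrile gradient 20→80% B over 30 min, diode-array detection. Capacity factor K = (tR − t0)/t0, where t0 is the retention time of the AA standard.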

[2] = Growth inhibition of human PC3 cells measured after 72 hrs by MTT assay; assay type: functional; settings: PC-3, 72 h
Method in brief: (§1)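 Cells plated at (2.5−3.0) × 10^3 per 0.33 cm2, treated after 24 h with 0.01−100 μM (final) for 3 days at 37 °C, 5% CO2; controls got 0.5−1% DMSO. MTT read at 570 nm, 6−8 wells per value.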

[3] = Growth inhibition of human MCF7 cells measured after 72 hrs by MTT assay; assay type: functional; settings: MCF7, 72 h; method in brief: as §1
[4] = Growth inhibition of human Caco2 cells measured after 72 hrs by MTT assay; assay type: functional; settings: Caco-2, 72 h; method in brief: as §1
[5] = Cell cycle arrest in human Caco2 cells assessed as accumulation at G0/G1 phase at 100 uM measured after 24 to 36 hrs by propidium iodide staining-based flow cytometry (reference value: 51.1%); assay type: functional; settings: Caco-2
Method in brief: (§2)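 Caco-2 cells grown in six-well plates, treated 24–36 h, compared with vehicle-treated cells. Harvested by trypsinization, PBS-washed, fixed in 70% ethanol at 4 °C for at least 30 min. Then RNase A for 1 h at 37 °C, propidium iodide (final 50 μg/mL) for 1 h at 37 °C, and analysed by flow cytometry. Means of three independent experiments.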

Caco-2 [6] = experiment: Induction of apoptosis in human Caco2 cells assessed as viable cells at 100 uM measured after 24 hrs by Alexa Fluor 488 Annexin V/propidium iodide staining-based flow cytometry (reference value: 95.1%); assay type: functional; settings: Caco-2, 24 h, read-out: Activity
Caco-2 [7] = experiment: Induction of apoptosis in human Caco2 cells assessed as necrotic cells at 100 uM measured after 24 hrs by Alexa Fluor 488 Annexin V/propidium iodide staining-based flow cytometry (reference value: […]); assay type: functional
[8] = Cell cycle arrest in human Caco2 cells assessed as accumulation at sub-G1 phase at 100 uM measured after 24 to 36 hrs by propidium iodide staining-based flow cytometry; assay type: functional; settings: Caco-2; method in brief: as §2
Caco-2 [9] = experiment: Induction of apoptosis in human Caco2 cells assessed as early apoptotic cells at 100 uM measured after 24 hrs by Alexa Fluor 488 Annexin V/propidium iodide staining-based flow cytometry (reference value: 3.9%); assay type: functional
[10] = Cell cycle arrest in human Caco2 cells assessed as accumulation at S-phase at 100 uM measured after 24 to 36 hrs by propidium iodide staining-based flow cytometry (reference value: 18 to 19.5%); assay type: functional; settings: Caco-2; method in brief: as §2
Caco-2 [11] = experiment: Induction of apoptosis in human Caco2 cells assessed as late apoptotic cells at 100 uM measured after 24 hrs by Alexa Fluor 488 Annexin V/propidium iodide staining-based flow cytometry (reference value: 1.8%); assay type: functional
[12] = Cell cycle arrest in human Caco2 cells assessed as accumulation at G2-phase at 100 uM measured after 24 to 36 hrs by propidium iodide staining-based flow cytometry (reference value: 28%); assay type: functional; settings: Caco-2; method in brief: as §2

| Structure (SMILES) | K [1] | GI50 [2] [µM] | GI50 [3] [µM] | GI50 [4] [µM] | further results |
| --- | --- | --- | --- | --- | --- |
| Cc1ccc(CNC(=O)/C=C/c2cc(O)c3c(c2)[C@@H](C(=O)NCc2ccc(C)cc2)[C@H](c2ccc(O)c(O)c2)O3)cc1 (racemic) | 7.89 |  |  |  |  |
| O=C(/C=C/c1ccc2c(c1)[C@@H](C(=O)NCCc1ccc(O)cc1)[C@H](c1ccc(O)cc1)O2)NCCc1ccc(O)cc1 (racemic) | 5.2 | 26 | 33.2 | 28.9 |  |
| COc1cc([C@@H]2Oc3c(OC)cc(/C=C/C(=O)NCCc4ccc(O)cc4)cc3[C@H]2C(=O)NCCc2ccc(O)cc2)ccc1O (racemic) [GROSSAMIDE] | 2.32 | 21 | 24 | > 100 |  |
| O=C(/C=C/c1cc(O)c2c(c1)[C@@H](C(=O)NCCc1ccc(O)cc1)[C@H](c1ccc(O)c(O)c1)O2)NCCc1ccc(O)cc1 (racemic) | 0.56 | 66 | 39.7 | > 10 |  |
| COc1cc([C@@H]2Oc3c(OC)cc(/C=C/C(=O)NCc4ccc(C)cc4)cc3[C@H]2C(=O)NCc2ccc(C)cc2)ccc1O (racemic) | 8.45 |  |  |  |  |
| COc1cc(CNC(=O)/C=C/c2cc(O)c3c(c2)[C@@H](C(=O)NCc2cc(OC)c(OC)c(OC)c2)[C@H](c2ccc(O)c(O)c2)O3)cc(OC)c1OC (racemic) | 5.69 |  |  |  |  |
| Cc1ccc(CNC(=O)/C=C/c2ccc3c(c2)[C@@H](C(=O)NCc2ccc(C)cc2)[C@H](c2ccc(O)cc2)O3)cc1 (racemic) | 8.36 |  |  |  |  |
| COc1cc(CNC(=O)/C=C/c2ccc3c(c2)[C@@H](C(=O)NCc2cc(OC)c(OC)c(OC)c2)[C@H](c2ccc(O)cc2)O3)cc(OC)c1OC (racemic) | 6.35 |  |  |  |  |
| COc1cc([C@@H]2Oc3c(OC)cc(/C=C/C(=O)NCc4cc(OC)c(OC)c(OC)c4)cc3[C@H]2C(=O)NCc2cc(OC)c(OC)c(OC)c2)ccc1O (racemic) | 6.32 |  |  |  |  |
| O=c1[nH]cc(F)c(=O)[nH]1 [FLUOROURACIL] |  | 4.1 to 6.3 | 3.6 to 3.8 | 3.3 to 4.2 | Activity [5]: 50.1%; viability at 100 µM (Caco-2 [6]): 36.8%; Activity (Caco-2 [7]): 0.3%; Activity [8]: 10.4%; Activity (Caco-2 [9]): 56.2%; Activity [10]: 37.5 to 39.8%; Activity (Caco-2 [11]): 5.3%; Activity [12]: 1.9% |
